ChEMBL document CHEMBL3870332, “Development of pharmacophore models for small molecules targeting RNA: Application to the RNA repeat expansion in myotonic dystrophy type 1” (Bioorg Med Chem Lett, 2016)
Each block holds one compound with its values, some of them ahead of it. The source made the active and inactive calls. The calls are words filed in the database; no cut-off is given here.

Columns and labels:
[1] = Binding affinity to biotinylated-r(CUG)12 RNA (unknown origin) assessed as disruption of r(CUG)12/His6-tagged MBNL1 complex at 50 uM incubated for 15 mins by TR-FRET assay
In short: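 TR-FRET disruption of a preformed r(CUG)12–MBNL1 complex, method as described previously; each compound screened at a single 50 µM concentration.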

C2C12 [2] = experiment: Binding affinity to r(CUG)800 RNA (unknown origin) expressed in mouse C2C12 cells assessed as increase in nucleocytoplasmic transport of mRNA at 12.5 to 50 uM measured after 20 to 24 hrs by luciferase reporter gene assay; type: cell-based
In short: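 Run in C2C12 cells expressing a luciferase-encoding mRNA carrying 800 CUG repeats in the 3′ UTR. Nucleocytoplasmic export is read as luciferase turnover of a pro-luminescent substrate. Compounds tested at 50, 25 and 12.5 µM.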

C2C12 [3] = experiment: Effect on luciferase expression in mouse C2C12 cells at 12.5 to 50 uM measured after 20 to 24 hrs by luminescence assay; type: functional, cell-based
In short: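 Counterscreen in the same C2C12 luciferase line without CUG repeats, used to flag compounds that enhance luciferase translation non-specifically. Compounds tested at 50, 25 and 12.5 µM.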

[4] = Cytotoxicity against human HeLa cells expressing DM1 assessed as reduction in cell viability at 100 uM measured after 24 hrs by WST-1 assay; type: toxicity, cell-based
HeLa [5] = experiment: Binding affinity to r(CUG)960 RNA (unknown origin) expressed in human HeLa cells co-expressing cTNT mini-gene assessed as reduction in deregulated cTNT exon5 alternative splicing at 10 uM measured after 20 to 24 hrs by RT-PCR analysis; type: cell-based
HeLa [6] = experiment: Increase in DMPK transcript level in human HeLa cells co-expressing DM1/DMPK and cTNT mini-gene at 100 uM measured after 20 to 24 hrs by RT-qPCR method; type: functional, cell-based
HeLa [7] = experiment: Binding affinity to r(CUG)960 RNA (unknown origin) expressed in human HeLa cells co-expressing cTNT mini-gene assessed as reduction in deregulated cTNT exon5 alternative splicing at 100 uM measured after 20 to 24 hrs by RT-PCR analysis; type: cell-based
[8] = Binding affinity to tRNA (unknown origin) measured after 30 mins by fluorescence analysis
[9] = Binding affinity to AT hairpin DNA (unknown origin) measured after 30 mins by fluorescence analysis
[10] = Binding affinity to r(CUG)2 RNA (unknown origin) measured after 5 mins by fluorescence analysis
[11] = Binding affinity to r(GC)20 RNA (unknown origin) measured after 5 mins by fluorescence analysis

Compound: O=C(Nc1ccc2c(c1)C(=O)N(c1ccccc1)C2=O)c1ccco1
Activity [1]: > 20%
Activity (C2C12 [2]): Active
Activity (C2C12 [3]): Active

Compound: O=C(Nc1ccccn1)c1cccc(OCc2cscn2)c1
Activity [4]: Non-Toxic
Activity (HeLa [5]): Active
Activity [1]: > 20%
Activity (C2C12 [2]): Active
Activity (HeLa [6]): Active
Activity (HeLa [7]): Active

Compound: Cc1c(C(=O)Nc2ccccn2)sc2nc(-c3ccccc3)cn12
Activity [1]: > 20%
Activity (C2C12 [2]): Active
Activity (C2C12 [3]): Active

More lines, main results first:

Activity [1]: > 20%
Compound: Nc1ccc(-c2nc3ccc(-c4nc5ccc(N)cc5[nH]4)cc3[nH]2)cc1

Kd [8]: > 50 µM
Kd [9]: > 50 µM
Activity [1]: > 20%
Kd [10]: 4.6 µM
Kd [11]: > 30 µM
Compound: O=C(Nc1ccc(NC(=O)c2ccc(F)cc2)nc1)c1ccncc1
Activity [4]: Non-Toxic
Activity (HeLa [5]): Active
Activity (C2C12 [2]): Active
Activity (HeLa [7]): Active

Activity [1]: > 20%
Compound: O=C(Nc1ccc2[nH]c(-c3ccc(F)cc3)nc2c1)c1ccncc1
Activity [4]: Non-Toxic
Activity (C2C12 [2]): Active
Activity (HeLa [7]): Active

Activity [1]: > 20%
Compound: O=C(Nc1ccc(-c2nc3ccccc3[nH]2)cc1)c1cccnc1
Activity (C2C12 [2]): Active
Activity (C2C12 [3]): Active
